Test [1] in a line: Selectivity for 5HT1A receptor in rat hippocampus over human adrenergic alpha 1A receptor. The format is tissue-based.
The target of test [2] is Alpha adrenergic receptor 1A and 1D (Rattus norvegicus) (UniProt P23944+P43140). Put plainly: Selectivity for Sprague-Dawley rat adrenergic alpha 1D receptor over adrenergic alpha 1A receptor. Format: functional.
Test [3] deals with T1, Alpha-1D adrenergic receptor (Rattus norvegicus, UniProt P23944).
T1 sequence (P23944 whole entry): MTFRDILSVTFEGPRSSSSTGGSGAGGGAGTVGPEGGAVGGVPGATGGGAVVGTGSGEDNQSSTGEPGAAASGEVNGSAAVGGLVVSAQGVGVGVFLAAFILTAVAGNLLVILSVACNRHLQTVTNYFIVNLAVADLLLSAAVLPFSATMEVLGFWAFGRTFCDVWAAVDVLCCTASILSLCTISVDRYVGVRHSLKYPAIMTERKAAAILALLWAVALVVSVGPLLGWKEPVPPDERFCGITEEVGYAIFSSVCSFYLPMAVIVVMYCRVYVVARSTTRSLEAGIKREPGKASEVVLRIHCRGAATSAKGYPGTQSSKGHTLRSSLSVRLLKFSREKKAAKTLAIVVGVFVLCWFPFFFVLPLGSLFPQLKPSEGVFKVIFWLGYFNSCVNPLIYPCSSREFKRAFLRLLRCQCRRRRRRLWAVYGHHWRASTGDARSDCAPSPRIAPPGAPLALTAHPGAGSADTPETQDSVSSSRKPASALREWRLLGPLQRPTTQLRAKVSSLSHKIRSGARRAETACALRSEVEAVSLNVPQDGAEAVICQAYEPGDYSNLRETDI
Put plainly: Activity at adrenergic alpha 1D receptor assessed as antagonism on noradrenaline-induced contraction of Sprague-Dawley rat thoracic aorta. The format is functional, tissue-based. Particulars: read-out: pA2 (converted). In outline:
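Rat thoracic aorta contracted with (-)-noradrenaline. Blocking activity was measured as antagonism of the contraction.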

Test [4] has as its target T2, 5-hydroxytryptamine receptor 1A (Rattus norvegicus, UniProt P19327).
T2 sequence (P19327 whole entry): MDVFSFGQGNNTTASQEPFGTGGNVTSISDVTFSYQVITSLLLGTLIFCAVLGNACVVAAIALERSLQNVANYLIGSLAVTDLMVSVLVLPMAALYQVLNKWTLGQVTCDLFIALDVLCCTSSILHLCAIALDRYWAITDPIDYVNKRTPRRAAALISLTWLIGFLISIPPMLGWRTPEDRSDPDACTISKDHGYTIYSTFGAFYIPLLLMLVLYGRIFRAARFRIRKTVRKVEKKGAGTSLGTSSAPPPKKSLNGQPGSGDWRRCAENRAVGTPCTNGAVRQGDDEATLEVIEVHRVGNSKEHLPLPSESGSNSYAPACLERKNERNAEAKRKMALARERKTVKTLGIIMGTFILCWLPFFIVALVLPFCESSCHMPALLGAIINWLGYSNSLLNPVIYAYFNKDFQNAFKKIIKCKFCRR
Put plainly: Displacement of [3H]8-OH-DPAT from 5-HT1A receptor in rat hippocampus. Format: tissue-based. In a few lines:
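Radioligand binding with [3H]-8-OH-DPAT in membrane preparations from rat hippocampus. Affinity is expressed as pKi.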
(In a radioligand displacement assay an active substance lowers the binding of a labelled ligand.)

Test [5] addresses Adrenergic receptors; alpha-1 A & B (Homo sapiens) (UniProt P35348+P35368). Kind of test: Selectivity for human adrenergic alpha 1B receptor over human adrenergic alpha 1A receptor. Format: protein assay.
Test [6] addresses Alpha adrenergic receptor 1A and 1B (Rattus norvegicus) (UniProt P15823+P43140). Put plainly: Selectivity for Sprague-Dawley rat adrenergic alpha 1B receptor over adrenergic alpha 1A receptor. The format is functional.
The target in test [7] is T3, Alpha-1D adrenergic receptor (Homo sapiens, UniProt P25100).
T3 sequence (P25100 whole entry): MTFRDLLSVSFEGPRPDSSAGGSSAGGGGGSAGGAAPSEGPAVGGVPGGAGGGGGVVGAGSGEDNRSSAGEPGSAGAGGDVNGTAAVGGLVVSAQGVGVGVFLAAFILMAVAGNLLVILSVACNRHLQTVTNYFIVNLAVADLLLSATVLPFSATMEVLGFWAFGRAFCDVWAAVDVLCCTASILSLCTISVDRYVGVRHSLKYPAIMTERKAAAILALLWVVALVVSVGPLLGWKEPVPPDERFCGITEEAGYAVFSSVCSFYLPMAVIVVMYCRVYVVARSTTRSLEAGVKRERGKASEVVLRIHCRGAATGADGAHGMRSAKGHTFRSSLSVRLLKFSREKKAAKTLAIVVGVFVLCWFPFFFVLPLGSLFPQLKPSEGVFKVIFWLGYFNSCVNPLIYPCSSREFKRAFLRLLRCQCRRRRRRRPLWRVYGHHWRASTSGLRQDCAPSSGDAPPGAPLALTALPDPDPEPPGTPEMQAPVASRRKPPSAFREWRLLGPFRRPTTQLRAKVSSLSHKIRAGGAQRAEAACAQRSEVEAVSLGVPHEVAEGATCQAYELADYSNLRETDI
Put plainly: Displacement of [3H]prazosin from cloned human adrenergic alpha 1D receptor expressed in CHO cells. The format is cell-based. In a few lines:
(§1)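 Radioligand binding with [3H]prazosin as the label. Membranes came from CHO cells expressing the cloned human receptor. Affinity is expressed as pKi.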

The target in test [8] is T4, Alpha-1B adrenergic receptor (Homo sapiens, UniProt P35368).
T4 sequence (P35368 whole entry): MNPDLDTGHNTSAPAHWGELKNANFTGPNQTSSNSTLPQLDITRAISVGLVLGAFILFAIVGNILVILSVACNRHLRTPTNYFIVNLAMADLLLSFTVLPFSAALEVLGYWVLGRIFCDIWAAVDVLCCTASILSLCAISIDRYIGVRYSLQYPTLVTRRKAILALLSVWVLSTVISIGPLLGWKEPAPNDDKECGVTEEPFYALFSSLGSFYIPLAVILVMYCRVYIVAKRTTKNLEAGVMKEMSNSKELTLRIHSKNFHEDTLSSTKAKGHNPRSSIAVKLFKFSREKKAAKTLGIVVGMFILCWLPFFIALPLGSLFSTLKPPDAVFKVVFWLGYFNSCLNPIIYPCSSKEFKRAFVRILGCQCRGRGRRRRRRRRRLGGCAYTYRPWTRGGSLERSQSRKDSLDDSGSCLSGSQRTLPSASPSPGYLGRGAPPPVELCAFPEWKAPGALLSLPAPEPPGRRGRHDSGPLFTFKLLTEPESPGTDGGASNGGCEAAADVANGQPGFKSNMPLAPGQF
Kind of test: Displacement of [3H]prazosin from cloned human adrenergic alpha 1B receptor expressed in CHO cells. The format is cell-based. In outline:
as §1

Molecules are shown by their SMILES.

Adrenergic receptors; alpha-1 A & B (Homo sapiens), sequence (P35348 whole entry, looked up, one chain of several): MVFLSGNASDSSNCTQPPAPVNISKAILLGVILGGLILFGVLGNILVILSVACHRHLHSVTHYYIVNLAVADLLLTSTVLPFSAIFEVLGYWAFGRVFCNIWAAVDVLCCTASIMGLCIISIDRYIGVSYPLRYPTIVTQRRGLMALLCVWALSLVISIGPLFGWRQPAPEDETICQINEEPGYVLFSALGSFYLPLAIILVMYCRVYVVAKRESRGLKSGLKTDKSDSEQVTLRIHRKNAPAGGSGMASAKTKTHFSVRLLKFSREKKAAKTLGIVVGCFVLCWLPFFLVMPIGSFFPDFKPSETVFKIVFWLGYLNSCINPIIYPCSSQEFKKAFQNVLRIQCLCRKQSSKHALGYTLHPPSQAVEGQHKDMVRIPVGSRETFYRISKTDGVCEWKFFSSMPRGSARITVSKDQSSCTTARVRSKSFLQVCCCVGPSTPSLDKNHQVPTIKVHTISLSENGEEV
Alpha adrenergic receptor 1A and 1B (Rattus norvegicus), sequence (P15823 whole entry, looked up): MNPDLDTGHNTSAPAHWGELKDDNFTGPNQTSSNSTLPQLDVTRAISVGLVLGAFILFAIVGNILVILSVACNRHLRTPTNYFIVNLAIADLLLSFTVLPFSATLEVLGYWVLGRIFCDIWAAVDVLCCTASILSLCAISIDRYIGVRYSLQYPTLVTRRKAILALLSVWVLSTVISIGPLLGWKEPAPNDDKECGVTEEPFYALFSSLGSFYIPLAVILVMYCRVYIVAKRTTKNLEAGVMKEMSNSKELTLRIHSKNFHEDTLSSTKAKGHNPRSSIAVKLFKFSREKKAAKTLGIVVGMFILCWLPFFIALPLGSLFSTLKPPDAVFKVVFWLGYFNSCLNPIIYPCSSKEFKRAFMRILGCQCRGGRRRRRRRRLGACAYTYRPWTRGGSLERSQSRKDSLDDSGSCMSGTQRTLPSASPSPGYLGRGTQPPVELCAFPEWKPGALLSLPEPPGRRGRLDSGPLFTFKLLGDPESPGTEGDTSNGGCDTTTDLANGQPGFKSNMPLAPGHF
Alpha adrenergic receptor 1A and 1B (Rattus norvegicus), sequence (P43140 whole entry, looked up): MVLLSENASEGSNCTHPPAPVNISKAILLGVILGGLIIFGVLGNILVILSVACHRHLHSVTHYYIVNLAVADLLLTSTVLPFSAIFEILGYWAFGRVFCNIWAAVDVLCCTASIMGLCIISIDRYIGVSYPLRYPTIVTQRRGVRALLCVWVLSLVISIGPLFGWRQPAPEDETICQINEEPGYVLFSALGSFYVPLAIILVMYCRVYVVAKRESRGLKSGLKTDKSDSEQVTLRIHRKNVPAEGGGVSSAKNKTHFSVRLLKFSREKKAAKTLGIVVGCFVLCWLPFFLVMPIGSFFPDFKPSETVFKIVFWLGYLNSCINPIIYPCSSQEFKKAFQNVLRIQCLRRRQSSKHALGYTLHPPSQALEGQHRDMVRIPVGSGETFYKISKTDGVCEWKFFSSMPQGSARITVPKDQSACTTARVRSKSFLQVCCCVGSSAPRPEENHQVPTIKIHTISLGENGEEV
Alpha adrenergic receptor 1A and 1D (Rattus norvegicus), sequence (P43140 whole entry, looked up, one chain of several): as the sequence (P43140 whole entry, looked up) above

A word on the Ki: it is the dissociation constant of the complex between target and ligand, obtained from inhibition or displacement. A high value points to weaker binding. On to `COc1cccc(OC)c1OCCNC[C@H]1COc2cc3c(cc2O1)CCCC3`, for which the Selectivity ratio in test [1] is 14.5; in test [2] it was under 0.4; in test [5], 22.9; in test [6] it was under 0.3. In test [3], the Kb was 4370 nM. In addition, the Ki is 363 nM in test [4], 339 nM in test [7] and 575 nM in test [8].

For `COc1ccc2c(c1OCCNC[C@H]1COc3ccccc3O1)CCCC2`, the Selectivity ratio in test [1] is 3; in test [2] it was 0.04; in test [5], 6.8; in test [6], 0.05. In addition, the Kb in test [3] was 4.07 nM. In addition, the inhibitory constant (Ki) in test [4] is 8.51 nM; in test [7], 14.5 nM; in test [8], 19.1 nM.

As for `COc1cc(-c2ccccc2)ccc1OCCNC[C@H]1COc2ccccc2O1`, the Selectivity ratio in test [1] stood at 0.9; in test [2], 0.14; in test [5], 2.1; in test [6], 0.17. Also, the Kb in test [3] was 107 nM. For the same compound, the inhibitory constant (Ki) in test [4] was 74.1 nM; in test [7], 214 nM; in test [8], 186 nM.

Turning to `COc1cccc(OC)c1OCCNC[C@H]1COc2cc3ccccc3cc2O1`, the Selectivity ratio in test [1] amounted to 10.2; in test [2], 0.05; in test [5], 26.3; in test [6], 0.7. In addition, in test [3], the Kb is 182 nM. The inhibition constant Ki in test [4] was 347 nM; in test [7], 417 nM; in test [8], 891 nM.

Regarding `COc1ccc(-c2ccccc2)cc1OCCNC[C@H]1COc2ccccc2O1`, the Selectivity ratio in test [1] is 9.3; in test [2] it was under 0.006; in test [5], 1.9; in test [6], under 0.01. Moreover, the Kb in test [3] was 61.7 nM. Moreover, the Ki in test [4] was 52.5 nM; in test [7] it was 15.1 nM; in test [8] it was 11 nM.

In the case of `COc1ccc2ccccc2c1OCCNC[C@@H]1COc2ccccc2O1`, the Selectivity ratio in test [1] was 14.8; in test [2] it was 0.17; in test [5], 18.6; in test [6] it was 0.25. In addition, the Kb in test [3] was 10 nM. The Ki was 67.6 nM in test [4], 22.4 nM in test [7] and 85.1 nM in test [8].

Regarding `COc1ccc2ccccc2c1OCCNC[C@H]1COc2cc3c(cc2O1)CCCC3`, the Selectivity ratio is 25.7 in test [1], 245 in test [2], 5.6 in test [5] and over 955 in test [6]. Besides, the Kb in test [3] is 2570 nM. For the same compound, the Ki in test [4] is 1700 nM; in test [7], 148 nM; in test [8], 372 nM.

On to `COc1cccc(-c2ccccc2)c1OCCNC[C@H]1COc2ccccc2O1`, for which the Selectivity ratio in test [1] was determined as 5.8; in test [2], 0.2; in test [5], 14.8; in test [6], 1.2. The Kb in test [3] was 1.02 nM. Further, the Ki was 6.92 nM in test [4], 3.39 nM in test [7] and 17.8 nM in test [8].

`COc1ccc2ccccc2c1OCCNC[C@H]1COc2ccccc2O1`: the Selectivity ratio was determined as 7.1 in test [1], 0.02 in test [2], 10 in test [5] and 0.2 in test [6]. Besides, the Kb in test [3] is 0.0209 nM. The Ki in test [4] is 11.2 nM; in test [7] it was 6.61 nM; in test [8], 15.8 nM.

Values taken from ChEMBL document CHEMBL1137361, “WB4101-related compounds: new, subtype-selective alpha1-adrenoreceptor antagonists (or inverse agonists?)” (J Med Chem, 2006).
